Test results from ChEMBL document CHEMBL1141258, “Prismatomerin, a new iridoid from Prismatomeris tetrandra. Structure elucidation, determination of absolute configuration, and cytotoxicity” (J Nat Prod, 2007).
Activity calls are given as the source filed them. The calls are words filed in the database; no cut-off is given here.

Tests used:
[1] = Toxicity in brine shrimp after 24 hrs; format: organism-based; conditions: artemia, in vivo; read-out: LD50
HL-60 = assay: Growth inhibition of human HL60 cells after 48 hrs by SRB assay; format: functional; conditions: HL-60, 48 h
Summary of the method: (§1)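 NCI 60 human tumour cell line in vitro anticancer screen, run at NCI. Compound tested at a minimum of five concentrations in 10-fold dilutions per cell line.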

RPMI-8226 = assay: Growth inhibition of human RPMI8226 cells after 48 hrs by SRB assay; format: functional; conditions: RPMI-8226, 48 h; summary of the method: as §1
SR = assay: Growth inhibition of human SR cells after 48 hrs by SRB assay; format: functional
Summary of the method: (§2)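 Run at NCI in the 60-human-tumor-cell-line anticancer screen. Each compound was tested at a minimum of five concentrations at 10-fold dilutions.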

HOP-62 = assay: Growth inhibition of human HOP62 cells after 48 hrs by SRB assay; format: functional; conditions: HOP-62, 48 h; summary of the method: as §2
NCI-H23 = assay: Growth inhibition of human NCIH23 cells after 48 hrs by SRB assay; format: functional; conditions: NCI-H23, 48 h; summary of the method: as §1
[2] = Growth inhibition of human […] cells after 48 hrs by SRB assay; format: functional; summary of the method: as §2
[3] = (§3) Growth inhibition of human […] cells after 48 hrs by SRB assay; format: functional; summary of the method: as §2
MDA-MB235 = assay: as §3; format: functional; summary of the method: as §2
BT-549 = assay: Growth inhibition of human BT549 cells after 48 hrs by SRB assay; format: functional; summary of the method: as §2
HCT-15 = assay: Growth inhibition of human HCT15 cells after 48 hrs by SRB assay; format: functional; conditions: HCT-15, 48 h; summary of the method: as §2
HT-29 = assay: Growth inhibition of human HT29 cells after 48 hrs by SRB assay; format: functional; conditions: HT-29, 48 h; summary of the method: as §1
KM12 = assay: Growth inhibition of human KM12 cells after 48 hrs by SRB assay; format: functional; conditions: KM12, 48 h; summary of the method: as §2
SW-620 = assay: Growth inhibition of human SW620 cells after 48 hrs by SRB assay; format: functional; conditions: SW-620, 48 h; summary of the method: as §1
SF-295 = assay: Growth inhibition of human SF295 cells after 48 hrs by SRB assay; format: functional; summary of the method: as §2
U-251 = assay: Growth inhibition of human U251 cells after 48 hrs by SRB assay; format: functional; conditions: U-251, 48 h; summary of the method: as §2
LOX IMVI = assay: Growth inhibition of human LOXIMVI cells after 48 hrs by SRB assay; format: functional; summary of the method: as §2
Malme-3M = assay: Growth inhibition of human MALME-3M cells after 48 hrs by SRB assay; format: functional; summary of the method: as §1
SK-MEL-2 = assay: Growth inhibition of human SK-MEL2 cells after 48 hrs by SRB assay; format: functional; summary of the method: as §2
UACC-62 = assay: Growth inhibition of human UACC62 cells after 48 hrs by SRB assay; format: functional; conditions: UACC-62, 48 h; summary of the method: as §1
OVCAR-4 = assay: Growth inhibition of human OVACAR4 cells after 48 hrs by SRB assay; format: functional; conditions: OVCAR-4, 48 h; summary of the method: as §2
SN12C = assay: Growth inhibition of human SN12C cells after 48 hrs by SRB assay; format: functional; summary of the method: as §2
UO-31 = assay: Growth inhibition of human UO31 cells after 48 hrs by SRB assay; format: functional; conditions: UO-31, 48 h; summary of the method: as §1
PC-3 = assay: Growth inhibition of human PC3 cells after 48 hrs by SRB assay; format: functional; conditions: PC-3, 48 h; summary of the method: as §1
DU-145 = assay: Growth inhibition of human DU145 cells after 48 hrs by SRB assay; format: functional; summary of the method: as §2
A549 = assay: Antiproliferative activity against human A549 cells after 5 days by MTT assay; conditions: A549, 120 h
SW480 = assay: Antiproliferative activity against human SW480 cells after 5 days by MTT assay; conditions: SW480, 120 h
[4] = read-out: Log LC50 (the source's name) (converted)

COC(=O)C1=CO[C@@H]2O[C@H]3/C(=C\c4ccc(O)cc4)C(=O)O[C@]34C=C[C@H]1[C@H]24 [PRISMATOMERIN]
LC50 at 24 h [1]: 195 nM | GI50 (HL-60): < 10 nM | CC50 (HL-60; [4]): > 100000 nM | GI50 (RPMI-8226): < 10 nM | CC50 (RPMI-8226; [4]): > 100000 nM | GI50 (SR): 10.5 nM | CC50 (SR; [4]): > 100000 nM | TGI (SR; read-out: Log TGI (converted)): 468 nM | GI50 (HOP-62): 263 nM | CC50 (HOP-62; [4]): 2820 nM | TGI (HOP-62; read-out: Log TGI (converted)): 708 nM | GI50 (NCI-H23): 186 nM | CC50 (NCI-H23; [4]): 933 nM | GI50 [2]: 1950 nM | CC50 [2, 4]: 24500 nM | TGI ([2]; read-out: Log TGI (converted)): 5370 nM | GI50 [3]: 200 nM | Activity (MDA-MB235): inactive | Activity (BT-549): inactive | GI50 (BT-549; BT-549, 48 h): 151 nM | GI50 (HCT-15): 162 nM | CC50 (HCT-15; [4]): 3800 nM | TGI (HCT-15; read-out: Log TGI (converted)): 575 nM | GI50 (HT-29): 107 nM | CC50 (HT-29; [4]): > 100000 nM | GI50 (KM12): 302 nM | CC50 (KM12; [4]): > 100000 nM | TGI (KM12; read-out: Log TGI (converted)): 1510 nM | GI50 (SW-620): < 10 nM | CC50 (SW-620; [4]): > 100000 nM | Activity (SF-295): inactive | GI50 (SF-295; SF-295, 48 h): 589 nM | GI50 (U-251): 295 nM | CC50 (U-251; [4]): 60300 nM | TGI (U-251; read-out: Log TGI (converted)): 955 nM | GI50 (LOX IMVI): 20.9 nM | CC50 (LOX IMVI; [4]): 708 nM | TGI (LOX IMVI; read-out: Log TGI (converted)): 240 nM | GI50 (Malme-3M): 135 nM | CC50 (Malme-3M; [4]): 4680 nM | Activity (SK-MEL-2): inactive | GI50 (SK-MEL-2; SK-MEL-2, 48 h): 166 nM | GI50 (UACC-62): 437 nM | CC50 (UACC-62; [4]): 575 nM | GI50 (OVCAR-4): 575 nM | CC50 (OVCAR-4; [4]): > 100000 nM | TGI (OVCAR-4; read-out: Log TGI (converted)): 3470 nM | GI50 (SN12C): 174 nM | CC50 (SN12C; [4]): 813 nM | TGI (SN12C; read-out: Log TGI (converted)): 380 nM | GI50 (UO-31): 120 nM | CC50 (UO-31; [4]): 813 nM | GI50 (PC-3): 170 nM | CC50 (PC-3; [4]): 3020 nM | Activity (DU-145): inactive | GI50 (DU-145; DU-145, 48 h): 115 nM | IC50 (A549): 1410 nM | IC50 (SW480): 60 nM
